Assay results: ChEMBL document CHEMBL1152489, “Synthesis and biological evaluation of a novel series of 1,5-benzothiazepine derivatives as potential antimicrobial agents” (2009)
Activity calls are given as the source filed them. The calls are words filed in the database; no cut-off is given here.

What was measured:
[1] = tested on: Candida albicans; test: Antifungal activity against Candida albicans ATCC 10231 at 25 ug/disk after 24 hrs by disk diffusion method; assay type: functional; conditions: ATCC 10231, 24 h, read-out: IZ
Outline: (§1)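 Disc diffusion: sterile 6 mm paper discs impregnated with compound dissolved in DMSO, placed on the surface of medium inoculated with the microorganism; DMSO-only discs served as controls. Plates were incubated at 37 °C for 24 h. Growth-inhibition zone diameter (mm) was read and averaged over three trials.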

[2] = tested on: Staphylococcus aureus; test: Antibacterial activity against Staphylococcus aureus ATCC 25923 at 30 ug/disk after 24 hrs by disk diffusion method; assay type: functional; conditions: ATCC 25923, 24 h, read-out: IZ; outline: as §1
[3] = tested on: Staphylococcus epidermidis; test: Antibacterial activity against Staphylococcus epidermidis ATCC 26069 at 30 ug/disk after 24 hrs by disk diffusion method; assay type: functional; conditions: ATCC 26069, 24 h, read-out: IZ; outline: as §1
[4] = tested on: Escherichia coli; test: Antibacterial activity against Escherichia coli ATCC 44752 at 30 ug/disk after 24 hrs by disk diffusion method; assay type: functional; conditions: ATCC 44752, 24 h, read-out: IZ; outline: as §1
[5] = tested on: Candida albicans; test: Antifungal activity against Candida albicans ATCC 10231 at 200 ug/disk after 24 hrs by disk diffusion method; assay type: functional; conditions: for zone of inhibition at 200 µg/disc: ATCC 10231, 24 h, read-out: IZ
Outline: (§2)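 Disk diffusion on media seeded with the organism. Sterile paper discs (6 mm) carried test compound dissolved in DMSO at 12.5, 50, 100 or 200 µg/disc. DMSO-only discs served as controls. Plates were incubated 24 h at 37 °C. The read-out is the growth-inhibition zone diameter in mm, averaged over three trials (±1 mm).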

[6] = tested on: Candida albicans; test: Antifungal activity against Candida albicans ATCC 10231 at 100 ug/disk after 24 hrs by disk diffusion method; assay type: functional; conditions: for zone of inhibition at 100 µg/disc: ATCC 10231, 24 h, read-out: IZ; outline: as §2
[7] = tested on: Candida albicans; test: Antifungal activity against Candida albicans ATCC 10231 at 50 ug/disk after 24 hrs by disk diffusion method; assay type: functional; conditions: for zone of inhibition at 50 µg/disc: ATCC 10231, 24 h, read-out: IZ; outline: as §2
[8] = tested on: Staphylococcus aureus; test: Antibacterial activity against Staphylococcus aureus ATCC 25923 at 200 ug/disk after 24 hrs by disk diffusion method; assay type: functional; conditions: ATCC 25923, 24 h, read-out: IZ; outline: as §2
[9] = tested on: Staphylococcus aureus; test: Antibacterial activity against Staphylococcus aureus ATCC 25923 at 100 ug/disk after 24 hrs by disk diffusion method; assay type: functional; conditions: ATCC 25923, 24 h, read-out: IZ; outline: as §2
[10] = tested on: Staphylococcus aureus; test: Antibacterial activity against Staphylococcus aureus ATCC 25923 at 50 ug/disk after 24 hrs by disk diffusion method; assay type: functional; conditions: ATCC 25923, 24 h, read-out: IZ; outline: as §2
[11] = tested on: Staphylococcus epidermidis; test: Antibacterial activity against Staphylococcus epidermidis ATCC 26069 at 200 ug/disk after 24 hrs by disk diffusion method; assay type: functional; conditions: ATCC 26069, 24 h, read-out: IZ; outline: as §2
[12] = tested on: Staphylococcus epidermidis; test: Antibacterial activity against Staphylococcus epidermidis ATCC 26069 at 100 ug/disk after 24 hrs by disk diffusion method; assay type: functional; conditions: ATCC 26069, 24 h, read-out: IZ; outline: as §2
[13] = tested on: Staphylococcus epidermidis; test: Antibacterial activity against Staphylococcus epidermidis ATCC 26069 at 50 ug/disk after 24 hrs by disk diffusion method; assay type: functional; conditions: for zone of inhibition at 50 µg/disc: ATCC 26069, 24 h, read-out: IZ; outline: as §2
[14] = tested on: Escherichia coli; test: Antibacterial activity against Escherichia coli ATCC 44752 at 200 ug/disk after 24 hrs by disk diffusion method; assay type: functional, organism-based; outline: as §2
[15] = tested on: Escherichia coli; test: Antibacterial activity against Escherichia coli ATCC 44752 at 100 ug/disk after 24 hrs by disk diffusion method; assay type: functional, organism-based; outline: as §2
[16] = tested on: Escherichia coli; test: Antibacterial activity against Escherichia coli ATCC 44752 at 50 ug/disk after 24 hrs by disk diffusion method; assay type: functional, organism-based; outline: as §2
[17] = tested on: Candida albicans; test: Antifungal activity against Candida albicans ATCC 10231 after 24 hrs by disk diffusion method; assay type: functional, organism-based; outline: as §2
[18] = tested on: Staphylococcus aureus; test: Antibacterial activity against Staphylococcus aureus ATCC 25923 after 24 hrs by disk diffusion method; assay type: functional, organism-based; outline: as §2
[19] = tested on: Staphylococcus epidermidis; test: Antibacterial activity against Staphylococcus epidermidis ATCC 26069 after 24 hrs by disk diffusion method; assay type: functional, organism-based; outline: as §2
[20] = tested on: Candida albicans; test: Antifungal activity against Candida albicans ATCC 10231 at <12.5 ug/disk after 24 hrs by disk diffusion method; assay type: functional, organism-based; outline: as §2
[21] = tested on: Staphylococcus aureus; test: Antibacterial activity against Staphylococcus aureus ATCC 25923 at <12.5 ug/disk after 24 hrs by disk diffusion method; assay type: functional, organism-based; outline: as §2
[22] = tested on: Staphylococcus epidermidis; test: Antibacterial activity against Staphylococcus epidermidis ATCC 26069 at <12.5 ug/disk after 24 hrs by disk diffusion method; assay type: functional, organism-based; outline: as §2

SMILES | zone of inhibition at 200 µg/disc [5] | zone of inhibition at 100 µg/disc [6] | zone of inhibition at 50 µg/disc [7] | zone of inhibition at 200 µg/disc [8] | zone of inhibition at 100 µg/disc [9] | zone of inhibition at 50 µg/disc [10] | zone of inhibition at 200 µg/disc [11] | zone of inhibition at 100 µg/disc [12] | zone of inhibition at 50 µg/disc [13] | inhibition zone (IZ) [14] | inhibition zone (IZ) [15] | inhibition zone (IZ) [16] | also measured
OC(Cn1cncn1)(Cn1cncn1)c1ccc(F)cc1F [FLUCONAZOLE] |  |  |  |  |  |  |  |  |  |  |  |  | zone of inhibition at 25 µg/disc [1]: 23 mm
CN[C@H](CC(C)C)C(=O)N[C@H]1C(=O)N[C@@H](CC(N)=O)C(=O)N[C@H]2C(=O)N[C@H]3C(=O)N[C@H](C(=O)N[C@H](C(=O)O)c4cc(O)cc(O)c4-c4cc3ccc4O)[C@H](O)c3ccc(c(Cl)c3)Oc3cc2cc(c3O[C@@H]2O[C@H](CO)[C@@H](O)[C@H](O)[C@H]2O[C@H]2C[C@](C)(N)[C@H](O)[C@H](C)O2)Oc2ccc(cc2Cl)[C@H]1O [VANCOMYCIN] |  |  |  |  |  |  |  |  |  |  |  |  | zone of inhibition at 30 µg/disc [2]: 18 mm; zone of inhibition at 30 µg/disc [3]: 18 mm; zone of inhibition at 30 µg/disc [4]: 8 mm
CCOC(=O)C1C(C)=Nc2ccccc2SC1c1ccc(O)cc1 (stereo unspecified) | 30 mm | 24 mm | 14 mm | 18 mm | 15 mm | 7 mm | 20 mm | 16 mm | 10 mm | inactive | inactive | inactive | Activity [17]: Dose-dependent effect; Activity [18]: Dose-dependent effect; Activity [19]: Dose-dependent effect; Activity [20]: inactive; Activity [21]: inactive; Activity [22]: inactive
COc1ccc(C2Sc3ccccc3NC(C)=C2C(C)=O)cc1 (stereo unspecified) | 11 mm | 9 mm | 8 mm | 10 mm | 7 mm | 6.5 mm | 10 mm | 7 mm |  | inactive | inactive | inactive | inhibition zone (IZ) [13]: inactive
CC(=O)C1=C(C)Nc2cc(Cl)ccc2SC1c1ccccc1[N+](=O)[O-] (stereo unspecified) |  |  |  | 8 mm | 7 mm | 7 mm | 8 mm | 8 mm | 7 mm | inactive | inactive | inactive | inhibition zone (IZ) [5]: inactive; inhibition zone (IZ) [6]: inactive; inhibition zone (IZ) [7]: inactive
CC(=O)C1=C(C)Nc2ccccc2SC1c1ccc(Cl)cc1 (stereo unspecified) | 24 mm | 21 mm | 18 mm | 15 mm | 14 mm | 12 mm | 19 mm | 17 mm | 17 mm | inactive | inactive | inactive | Activity [17]: Dose-dependent effect; Activity [18]: Dose-dependent effect; Activity [19]: Dose-dependent effect; Activity [20]: inactive; Activity [21]: inactive; Activity [22]: inactive
CC(=O)C1=C(C)Nc2ccccc2SC1c1ccc(Cl)cc1Cl (stereo unspecified) | 14 mm | 10 mm | 9 mm | 10 mm | 7 mm | 7 mm | 11 mm | 8 mm | 7 mm | inactive | inactive | inactive | 
